Measured values from ChEMBL document CHEMBL3603837, “Indole Glucocorticoid Receptor Antagonists Active in a Model of Dyslipidemia Act via a Unique Association with an Agonist Binding Site” (J Med Chem, 2015).
The source made the active and inactive calls. The calls are words filed in the database; no cut-off is given here.

Tests used:
[1] = target: T1, Glucocorticoid receptor (Homo sapiens) (UniProt P04150); experiment: Displacement of [3H]-dexamethasone from human glucocorticoid receptor expressed in HEK293 cells at 10 uM by scintillation counting based radioligand competition binding assay; format: cell-based
T1 sequence (whole entry): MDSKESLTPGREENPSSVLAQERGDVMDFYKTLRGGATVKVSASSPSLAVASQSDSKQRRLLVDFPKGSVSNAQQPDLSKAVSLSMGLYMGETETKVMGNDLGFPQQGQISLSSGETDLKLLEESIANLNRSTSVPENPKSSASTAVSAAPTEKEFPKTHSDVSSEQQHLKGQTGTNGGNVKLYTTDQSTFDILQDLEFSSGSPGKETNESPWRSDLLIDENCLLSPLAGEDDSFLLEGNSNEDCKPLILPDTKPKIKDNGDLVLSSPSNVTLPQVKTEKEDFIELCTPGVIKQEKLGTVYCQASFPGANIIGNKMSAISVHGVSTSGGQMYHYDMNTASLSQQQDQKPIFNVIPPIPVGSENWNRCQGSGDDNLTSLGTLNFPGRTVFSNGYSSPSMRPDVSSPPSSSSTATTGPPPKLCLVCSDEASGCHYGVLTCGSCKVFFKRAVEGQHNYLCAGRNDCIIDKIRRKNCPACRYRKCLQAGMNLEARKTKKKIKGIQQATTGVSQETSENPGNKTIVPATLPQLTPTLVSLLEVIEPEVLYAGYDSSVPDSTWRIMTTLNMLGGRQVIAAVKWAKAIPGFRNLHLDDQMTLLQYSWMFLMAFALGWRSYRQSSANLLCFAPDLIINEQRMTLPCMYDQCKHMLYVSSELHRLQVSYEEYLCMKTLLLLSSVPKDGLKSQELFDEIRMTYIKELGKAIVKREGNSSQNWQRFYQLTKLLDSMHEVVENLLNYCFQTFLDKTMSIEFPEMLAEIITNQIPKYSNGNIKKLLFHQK
Method in brief: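 Competition binding with 0.3 nM [3H]-dexamethasone and 20 μg 293-GR lysate per well; nonspecific binding defined with 0.5 μM dexamethasone. Incubated overnight at 4 °C, free ligand removed with charcoal–dextran, then scintillation counting. Percent inhibition at 10 μM was calculated.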

[2] = AUC in rat at 1 mg/kg, iv; format: ADME, organism-based; conditions: in vivo
[3] = Half life in rat at 1 mg/kg, iv; format: ADME, organism-based; conditions: in vivo
[4] = Clearance in rat at 1 mg/kg, iv; format: ADME, organism-based; conditions: in vivo
[5] = Volume of distribution at steady state in rat at 1 mg/kg, iv; format: ADME, organism-based; conditions: in vivo, read-out: Vdss
[6] = Half life in rat at 3 mg/kg, po; format: ADME, organism-based; conditions: in vivo
[7] = Cmax in rat at 3 mg/kg, po; format: ADME, organism-based; parameters: dose 3 mg/kg, route oral; conditions: in vivo
Rattus norvegicus [8] = experiment: Prevention of atypical antipsychotic quetiapine associated weight gain in Wistar rat at 10 mg/kg, po for 14 days; format: functional, organism-based
Method in brief: (§1)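 Prophylactic protocol in lean female Wistar rats (n = 9−10 per group). A dose response of test compound was given orally together with quetiapine at a fixed 10 mg/kg, concurrently for 14 days.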

Rattus norvegicus [9] = experiment: Toxicity in Wistar rat model of atypical antipsychotic quetiapine-induced weight gain assessed as effect on food intake at 10 mg/kg, po for 14 days; format: organism-based; conditions: in vivo, 336 h; method in brief: as §1

In the case of `COc1cc(F)ccc1-c1c(CN(C)Cc2ccccc2)[nH]c2c(N)cc(F)cc12`, the Activity [1] is reported as “inactive”.
Compound `COc1cc(F)ccc1-c1c(CN(C)Cc2ccccc2)[nH]c2c(NS(C)(=O)=O)cc(C(C)C)cc12` has an AUC [2] of 315 ng·h/mL, a half-life [3] of 3.96 h and a clearance [4] of 58.2 mL/min/kg. For the same compound, the Vd [5] was 13.8 L/kg, the half-life [6] was 3.31 h and the Cmax [7] was 63.3 ng/mL. The inhibition (Rattus norvegicus [8]) was “Active” and the Activity (Rattus norvegicus [9]) was “Non-toxic”.
